Laboratory results taken from ChEMBL document CHEMBL5042534, “Fluconazole-COX Inhibitor Hybrids: A Dual-Acting Class of Antifungal Azoles” (2022).
In brackets after ≈: the same amount, converted by molar mass. Activity calls are given as the source filed them. The rule behind the calls is not given here.

Key:
[1] = test system: Candida albicans; test: Antifungal activity against Candida albicans SN152 harbouring erg3delta delta/erg11delta delta assessed as […] fungal growth inhibition measured every 40 mins for 48 hrs by double dilution method; type: functional, organism-based; details: dose 1-64 µg/ml
How it was run: (§1)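 erg3ΔΔ/erg11ΔΔ C. albicans taken from 24 h, 30 °C YPAD-agar colonies, brought to 1×10^-3 OD600 in PBS, then diluted 1:100 in YPAD. Serial twofold drug dilutions from 64 to 1 µg/mL in YPAD. OD600 read every 40 min over 48 h at 30 °C against no-drug and medium-blank controls. Triplicate wells, two independent experiments.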

[2] = test system: Candida parapsilosis; test: Antifungal activity against Candida parapsilosis ATCC 22019 assessed as fungal growth inhibition incubated for 24 hrs by CLSI based broth double-dilution assay; type: functional; details: Lodderomyces parapsilosis
How it was run: (§2)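 CLSI M27-A3 broth microdilution with modifications in YPAD. Cells from 24 h, 30 °C YPAD-agar colonies brought to 1×10^-3 OD600 in PBS, then diluted 1:100. Twofold dilutions from 64 to 0.003 µg/mL. After 24 h at 30 °C, MIC80 taken as the lowest concentration giving ≥80% OD600 reduction versus no-drug wells. Triplicate wells, two independent experiments.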

[3] = test system: Candida parapsilosis; test: Antifungal activity against Candida parapsilosis ATCC 22019 assessed as reduction in drug tolerance by measuring zone of inhibition at 25 ug incubated for 24 to 48 hrs by disk diffusion assay; type: functional, organism-based; details: dose 25.0 µg, time 24-48 hrs
How it was run: (§3)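 Plated onto casitone agar from 24 h, 30 °C YPAD-agar colonies suspended in PBS. Inoculum OD600 0.02 for C. albicans SN152, 0.025 for C. parapsilosis ATCC 22019 and C. tropicalis 660. Central 6-mm disk holding 25 µg drug. Plates incubated at 30 °C and imaged at 24 h (inhibition zone) and 48 h (tolerant colonies within the zone).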

[4] = test system: Candida albicans; test: Antifungal activity against Candida albicans SN152 harbouring erg3delta delta/erg11delta delta assessed as […] fungal growth inhibition at 64 ug/mL measured every 40 mins for 48 hrs by double dilution method; type: functional, organism-based; details: dose 64.0 µg/ml; how it was run: as §1
[5] = test system: Candida albicans; test: Antifungal activity against Candida albicans SN152 assessed as reduction in drug tolerance by measuring zone of inhibition at 25 ug incubated for 24 to 48 hrs by disk diffusion assay; type: functional, organism-based; details: dose 25.0 µg, time 24-48 hrs; how it was run: as §3
[6] = test system: Candida tropicalis; test: Antifungal activity against Candida tropicalis 660 assessed as reduction in drug tolerance by measuring zone of inhibition at 25 ug incubated for 24 to 48 hrs by disk diffusion assay; type: functional, organism-based; details: dose 25.0 µg, time 24-48 hrs; how it was run: as §3
[7] = test system: Candida albicans; test: Antifungal activity against Candida albicans SN152 assessed as fungal growth inhibition incubated for 24 hrs by CLSI based broth double-dilution assay; type: functional
How it was run: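 Broth double-dilution per CLSI M27-A3 (minor modifications); colonies from YPAD agar (24 h, 30 °C) suspended in PBS to 1 × 10^-3 OD600 then diluted 1:100 into YPAD; serial twofold dilutions 64–0.003 μg/mL in YPAD; 24 h at 30 °C; OD600 read; MIC80 = lowest concentration reducing OD600 ≥80% versus no-drug wells; triplicate, two independent experiments.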

[8] = test system: Candida albicans; test: Antifungal activity against Candida albicans SN152 harbouring erg3delta delta/erg11delta delta assessed as fungal growth inhibition incubated for 24 hrs by CLSI based broth double-dilution assay; type: functional; how it was run: as §2
[9] = test system: Candida albicans; test: Antifungal activity against Candida albicans SN152 harbouring erg3delta delta/erg11delta delta assessed as […] fungal growth inhibition at 1 to 64 ug/mL measured every 40 mins for 48 hrs by double dilution method; type: functional, organism-based; details: dose 1-64 µg/ml; how it was run: as §1

| Compound | Activity [1] | MIC80 [2] [µg/mL] | Activity [3] | Activity [4] | Activity [5] | Activity [6] | MIC80 [7] [µg/mL] | MIC80 [8] [µg/mL] | Activity [9] |
| --- | --- | --- | --- | --- | --- | --- | --- | --- | --- |
| CC(C)Cc1ccc(C(C)C(=O)O)cc1 (centres undefined) | Dose-Dependent Effect |  |  |  |  |  |  |  |  |
| C[C@@H](c1ncncc1F)[C@](O)(Cn1cncn1)c1ccc(F)cc1F [VORICONAZOLE] |  | 0.015 (≈ 0.0429 µM) | inactive | Active | inactive | Active |  |  |  |
| CC(C)Cc1ccc([C@H](C)C(=O)NC[C@](O)(Cn2cncn2)c2ccc(F)cc2F)cc1 | Dose-Dependent Effect |  | Active |  | Active | Active | 0.003 (≈ 0.00678 µM) | 64 (≈ 145 µM) |  |
| CC(C(=O)O)c1ccc(-c2ccccc2)c(F)c1 (centres undefined) | Dose-Dependent Effect |  |  |  |  |  |  |  |  |
| C[C@H](C(=O)NC[C@](O)(Cn1cncn1)c1ccc(F)cc1F)c1ccc(-c2ccccc2)c(F)c1 | Dose-Dependent Effect | 0.5 (≈ 1.04 µM) | Active |  | Active | Active | 0.007 (≈ 0.0146 µM) | 64 (≈ 133 µM) |  |
| OC(Cn1cncn1)(Cn1cncn1)c1ccc(F)cc1F |  |  | inactive |  | inactive | Active |  |  | inactive |
